From PubChem
NRP1-CendR mod: modulators of CendR peptide binding to NRP-1, primary screen, biochemical, fluorescence polarization, uHTS; FAM-RPARPAR peptide binding to NRP-1; inhibition, % at 25 µM; 0.85% of 360,000 active;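 active means inhibition or corrected inhibition above about 18%, plus a signal ratio from 0.5 to 1.5, limit read from the data, passing the limit was not always enough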
MIN6 prolif: inducers of MIN6 beta-cell proliferation, primary screen, ATP luminescence, uHTS. MIN6 cells proliferation, ATPlite luminescence, 48 h; cells starved in 0.2% serum; 100% = growth in 10% serum. proliferation, % at 10 µM. 0.29% of 330,000 active;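 active means compounds whose signal lies at least 3.5 SD above the mean of all wells on their plate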;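 further: 0% = DMSO-treated cells in low-serum medium and 100% = 10% serum control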
DAGLB inh: DAGLB lipase inhibitors, primary screen, biochemical, fluorescence, HTS; Diacylglycerol lipase-beta (Homo sapiens), Q8NCG7; HEK293T DAGLB membrane lysate, EnzChek fluorogenic substrate; inhibition, % at 5.17 µM; 0.059% of 340,000 active; AID 504411, 2011; in the data active means inhibition above about 34%;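 further: 0% = enzyme with vehicle and 100% = wells lacking enzyme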
Myeloid diff 2: induction of myeloid progenitor differentiation, primary screen, cell-based, flow cytometry, MLPCN library | 1% of 360,000 active | AID 624256, 2012 | ER-HoxA9 myeloid progenitors, lysozyme-GFP differentiation | calls only at 10 µM;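 active means normalized GFP-positive differentiation at or above the plate's own cutoff, the solvent-only control mean plus 3 SD; inconclusive means no clear call, values can overlap the other calls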;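 further: cells exposed to compound for four days before flow analysis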
MT1-MMP act inh: blockers of MT1-MMP proenzyme processing, primary screen, HT1080 RFP-PRO-GFP cells, GFP/RFP fluorescence; Matrix metalloproteinase-14 (Homo sapiens), P50281; GFP/RFP ratio change, % at 20 µM; GFP/RFP ratio fluorescence, overnight; percent of plate control window, DMSO zero; 0.061% of 360,000 active; AID 651647, 2012;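 active means GFP/RFP ratio change of at least 30% with cell ATP level not reduced by more than half and red fluorescence within 50% of control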
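Test system: HT1080 cells expressing an RFP-PRO-GFP fluorescent reporter construct / Compound dosing: single-point 20 µM compound, 1% DMSO / Schedule: cells overnight before dosing, compound overnight, 37 °C, 5% CO2 / Evaluation: GFP/RFP fluorescence ratio / Control set: DMSO and RFP-L50D-GFP cell wells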
SENP1 inh: human SENP1 catalytic domain inhibitors, primary screen, biochemical, FRET, uHTS | Sentrin-specific protease 1 (Homo sapiens), Q9P0U3 | recombinant SENP1 catalytic domain, CyPet-SUMO1-YPet FRET cleavage | inhibition, % at 10 µM | 0.21% of 360,000 active;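 active means inhibition at least 30% at 10 µM, raw YFP signal under a set limit, fluorescence ratio 0.5 to 1.5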;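 further: 0% = enzyme with DMSO and 100% = no enzyme wells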
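Material: hSENP1 catalytic domain, recombinant; medium: Tris pH 8 with BME, BSA, NP40 and catalase; compound: single concentration of 10 µM compound, 0.5% DMSO final; technique: FRET read of cyan and yellow fluorescence; timing: 50 min enzyme reaction, room temperature, light-protected; reagent: SFCypet-SUMO1-SFYpet substrate at 25 nM; control set: no-enzyme low, enzyme-DMSO high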
Numbers without * were called inactive; ! = not confirmed by another sample. Rows were chosen to be rich in hits. Some 2.4% of all compounds tested hit in one or more screens of this group.

`COc1cc(C2N(c3ccccc3)CCN2c2ccccc2)ccc1OC(C)=O` gave NRP1-CendR mod 2.7, MIN6 prolif -1.8, DAGLB inh -0.1, Myeloid diff 2 inactive, MT1-MMP act inh 2.7 and SENP1 inh 2.7.
Screening CN1CCN(NC(=S)Nc2ccc(Oc3ccccc3)cc2)CC1 returned NRP1-CendR mod -7.9, MIN6 prolif 0.2, DAGLB inh 2.9, Myeloid diff 2 inactive, MT1-MMP act inh -1.3 and SENP1 inh -0.5.
`Cc1ccc(C)c(Cc2c(C)nc(C)[nH]c2=O)c1` gave NRP1-CendR mod 0.1, MIN6 prolif 3.2, DAGLB inh 0.7, Myeloid diff 2 inactive, MT1-MMP act inh 2.2 and SENP1 inh -0.9.
CCn1c(C(=O)N2CCCC(C(=O)NCCCc3ccccc3)C2)cc2sccc21 (stereo unspecified) was read as NRP1-CendR mod -1.0, MIN6 prolif 0.5, DAGLB inh -0.3, Myeloid diff 2 inactive, MT1-MMP act inh -0.1 and SENP1 inh -0.9.
For CCN(CC)c1ccc(/C=N/N=C(c2ccccc2)c2ccccc2)c(O)c1 the results were NRP1-CendR mod -52.2, MIN6 prolif -4.3, DAGLB inh -6.9, Myeloid diff 2 active, MT1-MMP act inh -5.9 and SENP1 inh -26.4.
For O=C(NNC(=O)c1ccc([N+](=O)[O-])o1)c1ccccc1 the results were NRP1-CendR mod 6.5, MIN6 prolif -3.3, DAGLB inh -1.9, Myeloid diff 2 active, MT1-MMP act inh 5.1 and SENP1 inh 1.6.
`CC(C)/C=C1\CC/C(=C\c2ccc(N(C)C)cc2)C1=O` gave NRP1-CendR mod 58.8, MIN6 prolif 0.0, DAGLB inh -31.1, Myeloid diff 2 active, MT1-MMP act inh -38.0 and SENP1 inh -29.0.
`Cc1noc(C)c1COc1ccc(C(=O)N2CCCC(C(N)=O)C2)cc1` (stereo unspecified) gave NRP1-CendR mod 15.2, MIN6 prolif 1.4, DAGLB inh 1.1, Myeloid diff 2 inactive, MT1-MMP act inh 3.7 and SENP1 inh 0.6.
Screening CCOC(=O)c1c(NC(=O)c2c(C)noc2C)sc2c1CCCCC2 returned NRP1-CendR mod 34.9*, MIN6 prolif -4.4, DAGLB inh 1.4, Myeloid diff 2 inactive, MT1-MMP act inh -2.2 and SENP1 inh 0.6.
`Cc1ccc(Cl)cc1NS(=O)(=O)c1ccccc1` gave NRP1-CendR mod -59.0, DAGLB inh -0.3, Myeloid diff 2 inactive, MT1-MMP act inh 4.8 and SENP1 inh 1.0.
CCOC(=O)c1cnc(-c2ccccc2)nc1Oc1ccc(OC)cc1 was read as NRP1-CendR mod 26.0*, MIN6 prolif 0.5, DAGLB inh -1.0, Myeloid diff 2 inactive, MT1-MMP act inh -6.2 and SENP1 inh 1.4.
For COc1ccc(N(C(=O)c2ccncc2)S(=O)(=O)c2cccc([N+](=O)[O-])c2)cc1 the results were NRP1-CendR mod 18.9*, MIN6 prolif 0.4, DAGLB inh -0.8, Myeloid diff 2 inactive, MT1-MMP act inh -0.7 and SENP1 inh 0.2.
Screening O=C(O)/C=C/c1ccc2ccccc2n1 returned NRP1-CendR mod 12.5, MIN6 prolif 1.8, DAGLB inh -1.0, Myeloid diff 2 inactive, MT1-MMP act inh 1.4 and SENP1 inh 1.5.
CC(=O)c1ccc(NS(=O)(=O)c2ccc3c(c2)CCC(=O)N3)cc1 was read as NRP1-CendR mod -8.3, MIN6 prolif -2.5, DAGLB inh 1.2, Myeloid diff 2 inactive, MT1-MMP act inh 3.3 and SENP1 inh 0.9.
CCn1c(SC(C)C(=O)Nc2nccs2)nnc1-c1ccncc1 (stereo unspecified) was read as NRP1-CendR mod 23.5*, MIN6 prolif -2.8, DAGLB inh -0.4, Myeloid diff 2 inactive, MT1-MMP act inh 0.5 and SENP1 inh 0.4.
For Cc1ccc(C(=O)NCC(=O)Nc2ccccc2C)o1 the results were NRP1-CendR mod 23.2*, DAGLB inh -1.0, Myeloid diff 2 inactive, MT1-MMP act inh 0.0 and SENP1 inh 0.2.
Screening CCN(CC)CCNC(=O)c1ccc(NC(C)=O)cc1 returned NRP1-CendR mod 2.1, MIN6 prolif 0.7, DAGLB inh 3.1, Myeloid diff 2 active!, MT1-MMP act inh 1.3 and SENP1 inh 1.3.
NNc1nc2c(-c3ccc(Cl)cc3)nnn2c2ccccc12 was read as NRP1-CendR mod 36.9, MIN6 prolif -5.3, DAGLB inh -3.3, Myeloid diff 2 active, MT1-MMP act inh -63.9 and SENP1 inh -40.0.
Screening CC(=O)Nc1ccc(NC(=O)C2Cc3c(-c4ccc5c(c4)OCO5)ccnc3O2)cc1 (stereo unspecified) returned NRP1-CendR mod 11.7, Myeloid diff 2 inactive, MT1-MMP act inh -1.8 and SENP1 inh -1.2.
CC(=O)NCC(=O)OCC(=O)c1ccccc1 was read as NRP1-CendR mod 2.1, MIN6 prolif 1.3, DAGLB inh 1.1, Myeloid diff 2 active, MT1-MMP act inh -2.1 and SENP1 inh -1.0.
Screening O=C1NC(=S)S/C1=C\c1cc2ccccc2nc1N1CCCCC1 returned NRP1-CendR mod -102.7, MIN6 prolif -3.3, DAGLB inh 10.1, Myeloid diff 2 inactive, MT1-MMP act inh -48.8 and SENP1 inh 76.5*.
`Oc1ccc(/C=N/N2CCCCC2)c(O)c1O` gave NRP1-CendR mod 11.8, MIN6 prolif -6.9, DAGLB inh 0.2, Myeloid diff 2 inactive, MT1-MMP act inh -11.0 and SENP1 inh 37.5*.
Screening COc1ccc(-c2cc(CCC(=O)N3CCN(c4cc(C)ccc4C)CC3)[nH]n2)cc1 returned NRP1-CendR mod -10.7, DAGLB inh 2.3, Myeloid diff 2 inactive, MT1-MMP act inh -3.4 and SENP1 inh 1.2.
`CCCc1nnc(NC(=O)CCCN2C(=O)c3ccccc3C2=O)s1` gave NRP1-CendR mod 28.6*, MIN6 prolif 0.2, DAGLB inh -0.8, Myeloid diff 2 inactive, MT1-MMP act inh 2.1 and SENP1 inh 2.8.
`CC1CC(=O)C2=C(C1)Nc1ccccc1N(C(=O)COc1ccccc1)C2c1ccco1` (stereo unspecified) gave NRP1-CendR mod -3.5, MIN6 prolif 6.0, DAGLB inh -2.1, Myeloid diff 2 active, MT1-MMP act inh -2.0 and SENP1 inh 0.9.
`COc1cc([N+](=O)[O-])ccc1-c1ccc(/C=N/NC(N)=O)o1` gave NRP1-CendR mod -170.7, MIN6 prolif 0.5, DAGLB inh -0.9, Myeloid diff 2 active, MT1-MMP act inh -45.0 and SENP1 inh -35.8.
